In ChEMBL document CHEMBL3112482, “Nonclassical antifolates, part 5. Benzodiazepine analogs as a new class of DHFR inhibitors: synthesis, antitumor testing and molecular modeling study” (Eur J Med Chem, 2014):

Tests used:
Type in all cases: functional
K562 = assay: Growth inhibition of human K562 cells at 10 uM after 48 hrs; conditions: K562, 48 h, read-out: GI
In short: (§1)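 Single-dose primary screen in the NCI 60 human tumour cell line panel, run at the NCI facility. The panel covers nine subpanels: leukaemia, non-small cell lung, colon, CNS, melanoma, ovarian, renal, prostate and breast. Read-out was percent growth of treated cells, shown as a mean graph and reported as percent growth inhibition.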

[1] = Growth inhibition of human OVCAR4 cells at 10 uM after 48 hrs; conditions: OVCAR-4, 48 h, read-out: GI; in short: as §1
[2] = Growth inhibition of human SF539 cells at 10 uM after 48 hrs; conditions: SF-539, 48 h, read-out: GI
In short: (§2)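 NCI 60-cell-line disease-oriented human tumor panel, single-dose primary screen at 10 µM. Data given as mean-graph percent growth of treated cells, reported as percent growth inhibition (GI %).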

OVCAR-8 = assay: Growth inhibition of human OVCAR8 cells at 10 uM after 48 hrs; conditions: OVCAR-8, 48 h, read-out: GI; in short: as §1
MDA-MB-231 = assay: Growth inhibition of human MDA-MB-231 cells at 10 uM after 48 hrs; conditions: MDA-MB-231, 48 h, read-out: GI; in short: as §1
SR = assay: Growth inhibition of human SR cells at 10 uM after 48 hrs; conditions: read-out: GI; in short: as §2
[3] = Growth inhibition of human Hs 578T cells at 10 uM after 48 hrs; conditions: read-out: GI; in short: as §1
[4] = Growth inhibition of human NCI-ADR-RES cells at 10 uM after 48 hrs; conditions: read-out: GI; in short: as §1
[5] = Cytotoxicity against human melanoma cells at 10 uM after 48 hrs; conditions: Melanoma cell; for CC50: read-out: LC50 (the source's name); in short: as §1
TK-10 = assay: Growth inhibition of human TK10 cells at 10 uM after 48 hrs; conditions: TK-10, 48 h, read-out: GI; in short: as §2
PC-3 = assay: Growth inhibition of human PC3 cells at 10 uM after 48 hrs; conditions: PC-3, 48 h, read-out: GI; in short: as §1
HT-29 = assay: Growth inhibition of human HT-29 cells at 10 uM after 48 hrs; conditions: HT-29, 48 h, read-out: GI; in short: as §1
SK-MEL-5 = assay: Growth inhibition of human SK-MEL-5 cells at 10 uM after 48 hrs; conditions: SK-MEL-5, 48 h, read-out: GI; in short: as §2
NCI-H226 = assay: Growth inhibition of human NCI-H226 cells at 10 uM after 48 hrs; conditions: NCI-H226, 48 h, read-out: GI; in short: as §1
T47D = assay: Growth inhibition of human T47D cells at 10 uM after 48 hrs; conditions: read-out: GI; in short: as §2
A549 = assay: Growth inhibition of human A549 cells at 10 uM after 48 hrs; conditions: A549, 48 h, read-out: GI; in short: as §1
[6] = Cytotoxicity against human breast cancer cells at 10 uM after 48 hrs; conditions: Cancer cell lines; in short: as §1
COLO 205 = assay: Growth inhibition of human COLO205 cells at 10 uM after 48 hrs; conditions: COLO 205, 48 h, read-out: GI; in short: as §1
MOLT-4 = assay: Growth inhibition of human MOLT4 cells at 10 uM after 48 hrs; conditions: MOLT-4, 48 h, read-out: GI; in short: as §1
Malme-3M = assay: Growth inhibition of human MALME-3M cells at 10 uM after 48 hrs; conditions: read-out: GI; in short: as §1
OVCAR-3 = assay: Growth inhibition of human OVCAR3 cells at 10 uM after 48 hrs; conditions: OVCAR-3, 48 h, read-out: GI; in short: as §1
[7] = Growth inhibition of human OVCAR5 cells at 10 uM after 48 hrs; conditions: OVCAR-5, 48 h, read-out: GI; in short: as §1
SN12C = assay: Growth inhibition of human SN12C cells at 10 uM after 48 hrs; conditions: read-out: GI; in short: as §2
786-0 = assay: Growth inhibition of human 786-0 cells at 10 uM after 48 hrs; conditions: 786-0, 48 h, read-out: GI; in short: as §1
ACHN = assay: Growth inhibition of human ACHN cells at 10 uM after 48 hrs; conditions: read-out: GI; in short: as §1
[8] = Growth inhibition of human RXF393 cells at 10 uM after 48 hrs; conditions: RXF 393, 48 h, read-out: GI; in short: as §1
BT-549 = assay: Growth inhibition of human BT549 cells at 10 uM after 48 hrs; conditions: BT-549, 48 h, read-out: GI; in short: as §1
SK-OV-3 = assay: Growth inhibition of human SKOV3 cells at 10 uM after 48 hrs; conditions: SK-OV-3, 48 h, read-out: GI; in short: as §2
[9] = Growth inhibition of human EKVX cells at 10 uM after 48 hrs; conditions: read-out: GI; in short: as §1
NCI-H322M = assay: Growth inhibition of human NCI-H322M cells at 10 uM after 48 hrs; conditions: read-out: GI; in short: as §1
NCI-H23 = assay: Growth inhibition of human NCI-H23 cells at 10 uM after 48 hrs; conditions: NCI-H23, 48 h, read-out: GI; in short: as §1
SK-MEL-28 = assay: Growth inhibition of human SK-MEL-28 cells at 10 uM after 48 hrs; conditions: SK-MEL-28, 48 h, read-out: GI; in short: as §2
[10] = Growth inhibition of human UO31 cells at 10 uM after 48 hrs; conditions: UO-31, 48 h, read-out: GI; in short: as §2
[11] = Cytotoxicity against human CNS cancer cells at 10 uM after 48 hrs; conditions: Cancer cell lines; for CC50: read-out: LC50 (the source's name)
DU-145 = assay: Growth inhibition of human DU145 cells at 10 uM after 48 hrs; conditions: DU-145, 48 h, read-out: GI; in short: as §1
MCF7 = assay: Growth inhibition of human MCF7 cells at 10 uM after 48 hrs; conditions: MCF7, 48 h, read-out: GI; in short: as §1
[12] = Growth inhibition of human HOP92 cells at 10 uM after 48 hrs; conditions: HOP-92, 48 h, read-out: GI; in short: as §1
CAKI-1 = assay: Growth inhibition of human CAKI-1 cells at 10 uM after 48 hrs; conditions: CAKI-1, 48 h, read-out: GI; in short: as §1
SNB-19 = assay: Growth inhibition of human SNB19 cells at 10 uM after 48 hrs; conditions: SNB-19, 48 h, read-out: GI; in short: as §2
SF-268 = assay: Growth inhibition of human SF268 cells at 10 uM after 48 hrs; conditions: SF-268, 48 h, read-out: GI; in short: as §2
CCRF-CEM = assay: Growth inhibition of human CCRF-CEM cells at 10 uM after 48 hrs; conditions: read-out: GI; in short: as §1
[13] = Cytotoxicity against human renal cancer cells at 10 uM after 48 hrs; conditions: Cancer cell lines
SNB-75 = assay: Growth inhibition of human SNB75 cells at 10 uM after 48 hrs; conditions: SNB-75, 48 h, read-out: GI; in short: as §2
MDA-MB-435 = assay: Growth inhibition of human MDA-MB-435 cells at 10 uM after 48 hrs; conditions: MDA-MB-435, 48 h, read-out: GI; in short: as §1

Nc1nc2c(c(-c3ccc(Cl)cc3)n1)CCC/C2=C\c1ccc(Cl)cc1
inhibition of growth at 10 µM (K562): 56.5% | inhibition of growth at 10 µM [1]: < 30% | inhibition of growth at 10 µM [2]: < 30% | inhibition of growth at 10 µM (OVCAR-8): 58.8% | inhibition of growth at 10 µM (MDA-MB-231): < 30% | inhibition of growth at 10 µM (SR): 79.2% | inhibition of growth at 10 µM [3]: < 30% | inhibition of growth at 10 µM [4]: < 30% | GI50 [5]: 15.4 µM | TGI [5]: 36.5 µM | CC50 [5]: 80 µM | inhibition of growth at 10 µM (TK-10): < 30% | inhibition of growth at 10 µM (PC-3): < 30% | inhibition of growth at 10 µM (HT-29): 92.3% | inhibition of growth at 10 µM (SK-MEL-5): < 30% | inhibition of growth at 10 µM (NCI-H226): < 30% | inhibition of growth at 10 µM (T47D): < 30% | inhibition of growth at 10 µM (A549): 33.3% | GI50 [6]: 23.6 µM | LC50 (concentration killing 50% of cells) [6]: 92.2 µM | TGI [6]: 70.9 µM | inhibition of growth at 10 µM (COLO 205): < 30% | inhibition of growth at 10 µM (MOLT-4): 35.1% | inhibition of growth at 10 µM (Malme-3M): < 30% | inhibition of growth at 10 µM (OVCAR-3): 60.9% | inhibition of growth at 10 µM [7]: < 30% | inhibition of growth at 10 µM (SN12C): < 30% | inhibition of growth at 10 µM (786-0): < 30% | inhibition of growth at 10 µM (ACHN): < 30% | inhibition of growth at 10 µM [8]: 65.5% | inhibition of growth at 10 µM (BT-549): < 30% | inhibition of growth at 10 µM (SK-OV-3): < 30% | inhibition of growth at 10 µM [9]: < 30% | inhibition of growth at 10 µM (NCI-H322M): < 30% | inhibition of growth at 10 µM (NCI-H23): 38.9% | inhibition of growth at 10 µM (SK-MEL-28): < 30% | inhibition of growth at 10 µM [10]: 32.2% | GI50 [11]: 13.7 µM | TGI [11]: 53.1 µM | CC50 [11]: 91.9 µM | inhibition of growth at 10 µM (DU-145): < 30% | inhibition of growth at 10 µM (MCF7): 66.9% | inhibition of growth at 10 µM [12]: < 30% | inhibition of growth at 10 µM (CAKI-1): < 30% | inhibition of growth at 10 µM (SNB-19): < 30% | inhibition of growth at 10 µM (SF-268): < 30% | inhibition of growth at 10 µM (CCRF-CEM): < 30% | CC50 [13]: 78.4 µM | GI50 [13]: 14.7 µM | TGI [13]: 40.6 µM | inhibition of growth at 10 µM (SNB-75): < 30%

COc1cc(/C=C2\CCCC3=C(c4cc(OC)c(OC)c(OC)c4)Nc4ccccc4N=C32)cc(OC)c1OC
inhibition of growth at 10 µM (K562): 94.7% | inhibition of growth at 10 µM [1]: 66.5% | inhibition of growth at 10 µM [2]: 64.9% | inhibition of growth at 10 µM (OVCAR-8): 81.4% | inhibition of growth at 10 µM (MDA-MB-231): 75.9% | inhibition of growth at 10 µM (SR): 97.3% | inhibition of growth at 10 µM (MDA-MB-435): 96.8% | inhibition of growth at 10 µM [3]: 46.8% | inhibition of growth at 10 µM [4]: 94.1% | GI50 [5]: 1.7 µM | TGI [5]: 5.6 µM | CC50 [5]: 71.4 µM | inhibition of growth at 10 µM (TK-10): < 30% | inhibition of growth at 10 µM (PC-3): 61.8% | inhibition of growth at 10 µM (T47D): 76.2% | inhibition of growth at 10 µM (A549): 94.1% | GI50 [6]: 2.9 µM | LC50 (concentration killing 50% of cells) [6]: 89.4 µM | TGI [6]: 48.2 µM | inhibition of growth at 10 µM (COLO 205): 99.8% | inhibition of growth at 10 µM (MOLT-4): 99.4% | inhibition of growth at 10 µM [7]: 83.5% | inhibition of growth at 10 µM (786-0): 98.2% | inhibition of growth at 10 µM (SK-OV-3): 54.6% | inhibition of growth at 10 µM [9]: 40.2% | inhibition of growth at 10 µM (NCI-H322M): < 30% | inhibition of growth at 10 µM (NCI-H23): 91.5% | inhibition of growth at 10 µM (SK-MEL-28): 70.6% | inhibition of growth at 10 µM [10]: 94.4% | GI50 [11]: 6.8 µM | TGI [11]: 94.3 µM | CC50 [11]: > 100 µM | inhibition of growth at 10 µM (DU-145): 95.1% | inhibition of growth at 10 µM (MCF7): 63.1% | inhibition of growth at 10 µM [12]: < 30% | inhibition of growth at 10 µM (CAKI-1): 93.5% | inhibition of growth at 10 µM (SNB-19): 35.6% | inhibition of growth at 10 µM (SF-268): 74% | inhibition of growth at 10 µM (CCRF-CEM): 95.7% | CC50 [13]: 68.4 µM | GI50 [13]: 2.3 µM | TGI [13]: 20 µM | inhibition of growth at 10 µM (SNB-75): 45.5%
